How the values were obtained:
Staphylococcus aureus [1] = assay: Antibacterial activity against Staphylococcus aureus ATCC 9144 after 48 hrs by microdilution method; type: functional; conditions: ATCC 9144, 48 h
[2] = Antibacterial activity against methicillin-resistant Staphylococcus epidermidis RP62A CCUG 31568 (ATCC 35984) after 48 hrs by microdilution method; type: functional
Procedure, shortened: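 Broth microdilution MIC against the reference-strain panel. Compounds were supplied as HCl salts for aqueous solubility in the test medium. Precipitation in the test buffer is flagged at higher concentrations.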

Bacillus subtilis = assay: Antibacterial activity against Bacillus subtilis 168 ATCC 23857 after 48 hrs by microdilution method; type: functional; conditions: subsp. subtilis str. 168 ATCC 23857, 48 h
[3] = system: Corynebacterium glutamicum; assay: Antibacterial activity against Corynebacterium glutamicum ATCC 13032 after 48 hrs by microdilution method; type: functional; conditions: ATCC 13032, 48 h
Escherichia coli [4] = assay: Antibacterial activity against Escherichia coli ATCC 25922 after 48 hrs by microdilution method; type: functional; conditions: ATCC 25922, 48 h
Pseudomonas aeruginosa [5] = assay: Antibacterial activity against Pseudomonas aeruginosa PAO1 DSM 19880 (ATCC 15692) after 48 hrs by microdilution method; type: functional
[6] = Hemolytic activity in human RBC after 1 hr; type: ADME, cell-based; conditions: Erythrocyte
[7] = Selectivity index, ratio of hemolytic EC50 for human RBC to MIC for Staphylococcus aureus ATCC 9144
Staphylococcus aureus [8] = assay: Antibacterial activity against Staphylococcus aureus clinical isolate after 24 hrs by microdilution method; type: functional
Enterococcus sp. = assay: Antibacterial activity against Enterococcus sp. clinical isolate after 24 hrs by microdilution method; type: functional
Escherichia coli [9] = assay: Antibacterial activity against Escherichia coli clinical isolate after 24 hrs by microdilution method; type: functional
Pseudomonas aeruginosa [10] = assay: Antibacterial activity against Pseudomonas aeruginosa clinical isolate after 24 hrs by microdilution method; type: functional
Klebsiella pneumoniae [11] = assay: Antibacterial activity against Klebsiella pneumoniae clinical isolate after 24 hrs by microdilution method; type: functional
Staphylococcus aureus [12] = assay: Antibacterial activity against methicillin resistant Staphylococcus aureus N315 after 24 hrs by microdilution method; type: functional; conditions: N315, 24 h
Staphylococcus aureus [13] = assay: Antibacterial activity against methicillin resistant Staphylococcus aureus NCTC 10442 after 24 hrs by microdilution method; type: functional; conditions: NCTC 10442, 24 h
Staphylococcus aureus [14] = assay: Antibacterial activity against methicillin resistant Staphylococcus aureus clinical isolate 85/2082 after 24 hrs by microdilution method; type: functional; conditions: isolate 85/2082, 24 h
Staphylococcus aureus [15] = assay: Antibacterial activity against methicillin resistant Staphylococcus aureus clinical isolate WIS after 24 hrs by microdilution method; type: functional
Staphylococcus aureus [16] = assay: Antibacterial activity against methicillin resistant Staphylococcus aureus IHT 99040 after 24 hrs by microdilution method; type: functional; conditions: IHT 99040, 24 h
Enterococcus faecium [17] = assay: Antibacterial activity against vancomycin-resistant Enterococcus faecium 50673722 after 24 hrs by microdilution method; type: functional; conditions: Enterococcus faecium, 50673722, 24 h
Enterococcus faecium [18] = assay: Antibacterial activity against vancomycin-resistant Enterococcus faecium 50901530 after 24 hrs by microdilution method; type: functional; conditions: Enterococcus faecium, 50901530, 24 h
Enterococcus faecium [19] = assay: Antibacterial activity against vancomycin-resistant Enterococcus faecium K36-18 after 24 hrs by microdilution method; type: functional; conditions: K36-18, 24 h
Enterococcus faecium [20] = assay: Antibacterial activity against vancomycin-resistant Enterococcus faecium 50758899 after 24 hrs by microdilution method; type: functional; conditions: Enterococcus faecium, 50758899, 24 h
Enterococcus faecium [21] = assay: Antibacterial activity against vancomycin-resistant Enterococcus faecium TUH50-22 after 24 hrs by microdilution method; type: functional; conditions: TUH50-22, 24 h
Escherichia coli [22] = assay: Antibacterial activity against multi-drug resistant/OXA-48 producing Escherichia coli 50579417 after 24 hrs by microdilution method; type: functional; conditions: Escherichia coli, 50579417, 24 h
Escherichia coli [23] = assay: Antibacterial activity against multi-drug resistant/VIM-29 producing Escherichia coli 50639799 after 24 hrs by microdilution method; type: functional; conditions: Escherichia coli, 50639799, 24 h
Escherichia coli [24] = assay: Antibacterial activity against multi-drug resistant/NDM-1 producing Escherichia coli 50676002 after 24 hrs by microdilution method; type: functional; conditions: Escherichia coli, 50676002, 24 h
Escherichia coli [25] = assay: Antibacterial activity against multi-drug resistant/NDM-1 producing Escherichia coli 50739822 after 24 hrs by microdilution method; type: functional; conditions: Escherichia coli, 50739822, 24 h
Escherichia coli [26] = assay: Antibacterial activity against multi-drug resistant/IMP-26 producing Escherichia coli 50857972 after 24 hrs by microdilution method; type: functional; conditions: Escherichia coli, 50857972, 24 h
Pseudomonas aeruginosa [27] = assay: Antibacterial activity against multi-drug resistant/VIM-2 producing Pseudomonas aeruginosa K34-7 after 24 hrs by microdilution method; type: functional; conditions: K34-7, 24 h
Pseudomonas aeruginosa [28] = assay: Antibacterial activity against multi-drug resistant/VIM-4 producing Pseudomonas aeruginosa K34-73 after 24 hrs by microdilution method; type: functional; conditions: K34-73, 24 h
Pseudomonas aeruginosa [29] = assay: Antibacterial activity against multi-drug resistant/IMP-14 producing Pseudomonas aeruginosa K44-24 after 24 hrs by microdilution method; type: functional; conditions: K44-24, 24 h
Pseudomonas aeruginosa [30] = assay: Antibacterial activity against multi-drug resistant/NDM1 producing Pseudomonas aeruginosa 50692172 after 24 hrs by microdilution method; type: functional; conditions: Pseudomonas aeruginosa, 50692172, 24 h
Pseudomonas aeruginosa [31] = assay: Antibacterial activity against multi-drug resistant/VIM producing Pseudomonas aeruginosa 50692520 after 24 hrs by microdilution method; type: functional; conditions: Pseudomonas aeruginosa, 50692520, 24 h
Klebsiella pneumoniae [32] = assay: Antibacterial activity against multi-drug resistant/KPC-2 producing Klebsiella pneumoniae K47-25 after 24 hrs by microdilution method; type: functional; conditions: K47-25, 24 h
Klebsiella pneumoniae [33] = assay: Antibacterial activity against multi-drug resistant/NDM1 producing Klebsiella pneumoniae K66-45 after 24 hrs by microdilution method; type: functional; conditions: K66-45, 24 h
Klebsiella pneumoniae [34] = assay: Antibacterial activity against multi-drug resistant/NDM1/OXA-181 producing Klebsiella pneumoniae 50531633 after 24 hrs by microdilution method; type: functional; conditions: Klebsiella pneumoniae, 50531633, 24 h
Klebsiella pneumoniae [35] = assay: Antibacterial activity against multi-drug resistant/OXA-245 producing Klebsiella pneumoniae 50625602 after 24 hrs by microdilution method; type: functional; conditions: Klebsiella pneumoniae, 50625602, 24 h
Klebsiella pneumoniae [36] = assay: Antibacterial activity against multi-drug resistant/VIM1 producing Klebsiella pneumoniae 50667959 after 24 hrs by microdilution method; type: functional; conditions: Klebsiella pneumoniae, 50667959, 24 h
Acinetobacter baumannii [37] = assay: Antibacterial activity against multi-drug resistant/OXA-58 producing Acinetobacter baumannii K12-21 after 24 hrs by microdilution method; type: functional; conditions: K12-21, 24 h
Acinetobacter baumannii [38] = assay: Antibacterial activity against multi-drug resistant/OXA-23 producing Acinetobacter baumannii K44-35 after 24 hrs by microdilution method; type: functional; conditions: K44-35, 24 h
Acinetobacter baumannii [39] = assay: Antibacterial activity against multi-drug resistant/OXA-23 producing Acinetobacter baumannii K47-42 after 24 hrs by microdilution method; type: functional; conditions: K47-42, 24 h
Acinetobacter baumannii [40] = assay: Antibacterial activity against multi-drug resistant/OXA-24 producing Acinetobacter baumannii K55-13 after 24 hrs by microdilution method; type: functional; conditions: K55-13, 24 h
Acinetobacter baumannii [41] = assay: Antibacterial activity against multi-drug resistant/OXA-23 producing Acinetobacter baumannii K63-58 after 24 hrs by microdilution method; type: functional; conditions: K63-58, 24 h
[42] = Hemolytic activity in human RBC at 64 ug/ml after 1 hr relative to control; type: ADME, cell-based, Erythrocyte; conditions: red blood cells (RBC), read-out: Activity
[43] = Aqueous solubility of the compound; type: physicochemical; conditions: buffer

Structure (SMILES): CC(C)(C)c1cc(C(=O)Nc2ccccc2C(=O)NCCNC(=N)N)cc(C(C)(C)C)c1.Cl
- MIC (Staphylococcus aureus [1]): 1 µg/mL
- MIC [2]: 2 µg/mL
- MIC (Bacillus subtilis): 1 µg/mL
- MIC [3]: 0.5 µg/mL
- MIC (Escherichia coli [4]): 8 µg/mL
- MIC (Pseudomonas aeruginosa [5]): 16 µg/mL
- EC50 [6]: 37 µg/mL
- Selectivity Index [7]: 37
- MIC (Staphylococcus aureus [8]): 2 µg/mL
- MIC90 (Staphylococcus aureus [8]): 2 µg/mL
- MIC (Enterococcus sp.): 8 µg/mL
- MIC90 (Enterococcus sp.): 4 µg/mL
- MIC (Escherichia coli [9]): 8 µg/mL
- MIC90 (Escherichia coli [9]): 8 µg/mL
- MIC (Pseudomonas aeruginosa [10]): 16 µg/mL
- MIC90 (Pseudomonas aeruginosa [10]): 32 µg/mL
- MIC (Klebsiella pneumoniae [11]): 16 µg/mL
- MIC90 (Klebsiella pneumoniae [11]): 16 µg/mL
- MIC (Staphylococcus aureus [12]): 4 µg/mL
- MIC (Staphylococcus aureus [13]): 4 µg/mL
- MIC (Staphylococcus aureus [14]): 4 µg/mL
- MIC (Staphylococcus aureus [15]): 4 µg/mL
- MIC (Staphylococcus aureus [16]): > 4 µg/mL
- MIC (Enterococcus faecium [17]): 8 µg/mL
- MIC (Enterococcus faecium [18]): 4 µg/mL
- MIC (Enterococcus faecium [19]): 8 µg/mL
- MIC (Enterococcus faecium [20]): 8 µg/mL
- MIC (Enterococcus faecium [21]): 4 µg/mL
- MIC (Escherichia coli [22]): 32 µg/mL
- MIC (Escherichia coli [23]): 16 µg/mL
- MIC (Escherichia coli [24]): > 32 µg/mL
- MIC (Escherichia coli [25]): 32 µg/mL
- MIC (Escherichia coli [26]): 16 µg/mL
- MIC (Pseudomonas aeruginosa [27]): > 32 µg/mL
- MIC (Pseudomonas aeruginosa [28]): > 32 µg/mL
- MIC (Pseudomonas aeruginosa [29]): > 32 µg/mL
- MIC (Pseudomonas aeruginosa [30]): 32 µg/mL
- MIC (Pseudomonas aeruginosa [31]): 32 µg/mL
- MIC (Klebsiella pneumoniae [32]): 32 µg/mL
- MIC (Klebsiella pneumoniae [33]): 32 µg/mL
- MIC (Klebsiella pneumoniae [34]): 16 µg/mL
- MIC (Klebsiella pneumoniae [35]): 16 µg/mL
- MIC (Klebsiella pneumoniae [36]): 32 µg/mL
- MIC (Acinetobacter baumannii [37]): 32 µg/mL
- MIC (Acinetobacter baumannii [38]): 16 µg/mL
- MIC (Acinetobacter baumannii [39]): 16 µg/mL
- MIC (Acinetobacter baumannii [40]): 32 µg/mL
- MIC (Acinetobacter baumannii [41]): 32 µg/mL

Structure (SMILES): CC(C)(C)c1cc(C(=O)Nc2cccc(C(=O)NCCNC(=N)N)c2)cc(C(C)(C)C)c1.Cl
- MIC (Staphylococcus aureus [1]): 4 µg/mL
- MIC [2]: 4 µg/mL
- MIC (Bacillus subtilis): 4 µg/mL
- MIC [3]: 2 µg/mL
- MIC (Escherichia coli [4]): 8 µg/mL
- MIC (Pseudomonas aeruginosa [5]): 8 µg/mL
- EC50 [6]: 37 µg/mL
- Selectivity Index [7]: 9.3
- MIC (Staphylococcus aureus [8]): 4 µg/mL
- MIC90 (Staphylococcus aureus [8]): 4 µg/mL
- MIC (Enterococcus sp.): 16 µg/mL
- MIC90 (Enterococcus sp.): 8 µg/mL
- MIC (Escherichia coli [9]): 16 µg/mL
- MIC90 (Escherichia coli [9]): 16 µg/mL
- MIC (Pseudomonas aeruginosa [10]): 8 µg/mL
- MIC90 (Pseudomonas aeruginosa [10]): 16 µg/mL
- MIC (Klebsiella pneumoniae [11]): 16 µg/mL
- MIC90 (Klebsiella pneumoniae [11]): 16 µg/mL
- MIC (Staphylococcus aureus [12]): 8 µg/mL
- MIC (Staphylococcus aureus [13]): 8 µg/mL
- MIC (Staphylococcus aureus [14]): 8 µg/mL
- MIC (Staphylococcus aureus [15]): 8 µg/mL
- MIC (Staphylococcus aureus [16]): > 8 µg/mL
- MIC (Enterococcus faecium [17]): 8 µg/mL
- MIC (Enterococcus faecium [18]): 8 µg/mL
- MIC (Enterococcus faecium [19]): 8 µg/mL
- MIC (Enterococcus faecium [20]): 8 µg/mL
- MIC (Enterococcus faecium [21]): 8 µg/mL
- MIC (Escherichia coli [22]): 32 µg/mL
- MIC (Escherichia coli [23]): 16 µg/mL
- MIC (Escherichia coli [24]): 16 µg/mL
- MIC (Escherichia coli [25]): 32 µg/mL
- MIC (Escherichia coli [26]): 16 µg/mL
- MIC (Pseudomonas aeruginosa [27]): 16 µg/mL
- MIC (Pseudomonas aeruginosa [28]): > 32 µg/mL
- MIC (Pseudomonas aeruginosa [29]): 16 µg/mL
- MIC (Pseudomonas aeruginosa [30]): 16 µg/mL
- MIC (Pseudomonas aeruginosa [31]): 16 µg/mL
- MIC (Klebsiella pneumoniae [32]): > 32 µg/mL
- MIC (Klebsiella pneumoniae [33]): 16 µg/mL
- MIC (Klebsiella pneumoniae [34]): 16 µg/mL
- MIC (Klebsiella pneumoniae [35]): 16 µg/mL
- MIC (Klebsiella pneumoniae [36]): 16 µg/mL
- MIC (Acinetobacter baumannii [37]): 32 µg/mL
- MIC (Acinetobacter baumannii [38]): 32 µg/mL
- MIC (Acinetobacter baumannii [39]): 32 µg/mL
- MIC (Acinetobacter baumannii [40]): > 32 µg/mL
- MIC (Acinetobacter baumannii [41]): 32 µg/mL

Structure (SMILES): CC(C)(C)c1cc(C(=O)Nc2ccc(CC(=O)NCCNC(=N)N)cc2)cc(C(C)(C)C)c1.Cl
- MIC (Staphylococcus aureus [1]): 4 µg/mL
- MIC [2]: 4 µg/mL
- MIC (Bacillus subtilis): 4 µg/mL
- MIC [3]: 2 µg/mL
- MIC (Escherichia coli [4]): 16 µg/mL
- MIC (Pseudomonas aeruginosa [5]): 16 µg/mL
- EC50 [6]: > 64 µg/mL
- Selectivity Index [7]: > 16
- hemolysis at 1 h, 64 ug/ml [42]: 35%
- solubility [43]: Insoluble

— ChEMBL document CHEMBL3862007, “Synthesis and antimicrobial activity of small cationic amphipathic aminobenzamide marine natural product mimics and evaluation of relevance against clinical isolates including ESBL-CARBA producing multi-resistant bacteria” (Bioorg Med Chem, 2016)
